Measured values published in ChEMBL document CHEMBL5257147 (ACS Med Chem Lett, 2023).
Active and inactive are the calls of the source. The rule behind the calls is not given here.

What was measured:
[1] = target: Tyrosine-protein kinase Lck (Homo sapiens) (UniProt P06239); experiment: Inhibition of human LCK at 200 nM by Z'-lyte assay
[2] = target: Tyrosine-protein kinase Lyn (Homo sapiens) (UniProt P07948); experiment: Inhibition of human LYN at 200 nM by Z'-lyte assay
[3] = target: Inactive tyrosine-protein kinase PEAK1 (Homo sapiens) (UniProt Q9H792); experiment: Inhibition of human PEAK1 at 200 nM by Z'-lyte assay
[4] = target: Epidermal growth factor receptor (Homo sapiens, UniProt P00533); experiment: Inhibition of wild type EGFR (unknown origin) using TK-substrate preincubated with enzyme for 30 mins followed by substrate and ATP addition for 25 mins by HTRF assay
Sequence of Epidermal growth factor receptor (Homo sapiens, UniProt P00533) (P00533 whole entry): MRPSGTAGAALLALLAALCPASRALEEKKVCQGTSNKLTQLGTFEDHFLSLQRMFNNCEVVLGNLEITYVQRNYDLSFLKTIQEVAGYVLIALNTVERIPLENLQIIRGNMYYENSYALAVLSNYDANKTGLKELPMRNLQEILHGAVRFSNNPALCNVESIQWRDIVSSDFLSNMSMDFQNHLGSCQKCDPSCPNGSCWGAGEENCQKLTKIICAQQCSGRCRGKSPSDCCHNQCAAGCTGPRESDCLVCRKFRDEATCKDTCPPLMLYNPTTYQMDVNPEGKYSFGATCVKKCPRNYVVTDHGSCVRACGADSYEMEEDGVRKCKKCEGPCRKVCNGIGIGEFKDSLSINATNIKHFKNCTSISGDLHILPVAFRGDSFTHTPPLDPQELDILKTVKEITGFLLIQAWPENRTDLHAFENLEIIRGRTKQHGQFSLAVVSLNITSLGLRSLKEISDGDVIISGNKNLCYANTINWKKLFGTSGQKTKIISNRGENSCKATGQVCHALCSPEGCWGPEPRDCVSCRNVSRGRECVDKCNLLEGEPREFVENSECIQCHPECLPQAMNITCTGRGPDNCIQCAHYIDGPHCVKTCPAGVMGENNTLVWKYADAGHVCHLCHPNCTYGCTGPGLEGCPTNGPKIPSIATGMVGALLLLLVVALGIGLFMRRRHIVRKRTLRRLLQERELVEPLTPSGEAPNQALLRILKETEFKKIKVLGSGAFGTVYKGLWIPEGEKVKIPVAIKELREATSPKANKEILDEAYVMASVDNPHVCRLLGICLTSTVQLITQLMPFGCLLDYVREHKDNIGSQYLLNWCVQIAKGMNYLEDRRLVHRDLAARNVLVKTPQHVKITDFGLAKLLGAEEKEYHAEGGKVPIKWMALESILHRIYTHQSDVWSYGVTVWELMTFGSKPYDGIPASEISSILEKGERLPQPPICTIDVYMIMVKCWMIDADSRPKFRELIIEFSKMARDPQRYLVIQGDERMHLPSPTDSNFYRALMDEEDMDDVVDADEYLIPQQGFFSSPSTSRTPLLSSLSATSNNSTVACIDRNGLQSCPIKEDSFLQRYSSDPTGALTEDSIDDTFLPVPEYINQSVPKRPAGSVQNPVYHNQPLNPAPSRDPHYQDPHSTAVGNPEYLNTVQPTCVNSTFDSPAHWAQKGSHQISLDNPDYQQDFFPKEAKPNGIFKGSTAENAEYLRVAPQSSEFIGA

[5] = target: Epidermal growth factor receptor (Homo sapiens, UniProt P00533, C797S/L858R); experiment: Inhibition of EGFR L858R/C797S mutant (unknown origin) using TK-substrate preincubated with enzyme for 30 mins followed by substrate and ATP addition for 20 mins by HTRF assay
Sequence of Epidermal growth factor receptor (Homo sapiens, UniProt P00533, C797S/L858R) (P00533 25-1210 C797S/L858R limits assumed): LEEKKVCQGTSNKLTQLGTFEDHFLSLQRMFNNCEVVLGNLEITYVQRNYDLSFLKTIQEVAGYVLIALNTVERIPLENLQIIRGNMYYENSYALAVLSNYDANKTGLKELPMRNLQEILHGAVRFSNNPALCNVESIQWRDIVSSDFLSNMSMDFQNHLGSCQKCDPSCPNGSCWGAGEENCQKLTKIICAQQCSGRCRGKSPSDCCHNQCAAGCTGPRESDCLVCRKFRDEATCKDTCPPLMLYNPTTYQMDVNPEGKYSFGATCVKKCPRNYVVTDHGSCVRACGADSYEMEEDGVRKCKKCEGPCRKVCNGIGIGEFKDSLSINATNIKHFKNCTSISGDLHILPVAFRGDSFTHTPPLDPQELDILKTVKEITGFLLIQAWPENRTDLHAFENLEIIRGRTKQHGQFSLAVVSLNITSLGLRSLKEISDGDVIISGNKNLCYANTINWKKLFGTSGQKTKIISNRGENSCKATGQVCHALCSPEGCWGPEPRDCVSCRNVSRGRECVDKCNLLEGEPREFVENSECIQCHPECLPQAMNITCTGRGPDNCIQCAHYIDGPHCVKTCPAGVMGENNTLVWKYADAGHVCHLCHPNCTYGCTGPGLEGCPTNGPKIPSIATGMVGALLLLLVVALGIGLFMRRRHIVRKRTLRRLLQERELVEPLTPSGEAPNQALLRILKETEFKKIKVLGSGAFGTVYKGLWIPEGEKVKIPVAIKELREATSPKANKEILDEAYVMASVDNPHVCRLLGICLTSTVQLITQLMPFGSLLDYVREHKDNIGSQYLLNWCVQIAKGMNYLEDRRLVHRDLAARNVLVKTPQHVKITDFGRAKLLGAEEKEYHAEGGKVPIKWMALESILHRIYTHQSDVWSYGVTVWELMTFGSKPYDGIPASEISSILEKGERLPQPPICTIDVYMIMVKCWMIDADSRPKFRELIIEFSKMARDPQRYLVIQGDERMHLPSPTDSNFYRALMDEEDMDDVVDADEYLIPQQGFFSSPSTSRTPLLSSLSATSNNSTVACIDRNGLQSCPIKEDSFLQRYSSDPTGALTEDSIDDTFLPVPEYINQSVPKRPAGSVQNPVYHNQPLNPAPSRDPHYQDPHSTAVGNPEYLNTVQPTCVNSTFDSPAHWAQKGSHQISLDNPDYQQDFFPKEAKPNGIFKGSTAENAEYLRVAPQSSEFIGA

[6] = target: Epidermal growth factor receptor (Homo sapiens, UniProt P00533, C797S/L858R/T790M); experiment: Inhibition of EGFR L858R/T790M/C797S mutant (unknown origin) using TK-substrate preincubated with enzyme for 30 mins followed by substrate and ATP addition for 10 mins by HTRF assay
Sequence of Epidermal growth factor receptor (Homo sapiens, UniProt P00533, C797S/L858R/T790M) (P00533 25-1210 T790M/C797S/L858R limits assumed): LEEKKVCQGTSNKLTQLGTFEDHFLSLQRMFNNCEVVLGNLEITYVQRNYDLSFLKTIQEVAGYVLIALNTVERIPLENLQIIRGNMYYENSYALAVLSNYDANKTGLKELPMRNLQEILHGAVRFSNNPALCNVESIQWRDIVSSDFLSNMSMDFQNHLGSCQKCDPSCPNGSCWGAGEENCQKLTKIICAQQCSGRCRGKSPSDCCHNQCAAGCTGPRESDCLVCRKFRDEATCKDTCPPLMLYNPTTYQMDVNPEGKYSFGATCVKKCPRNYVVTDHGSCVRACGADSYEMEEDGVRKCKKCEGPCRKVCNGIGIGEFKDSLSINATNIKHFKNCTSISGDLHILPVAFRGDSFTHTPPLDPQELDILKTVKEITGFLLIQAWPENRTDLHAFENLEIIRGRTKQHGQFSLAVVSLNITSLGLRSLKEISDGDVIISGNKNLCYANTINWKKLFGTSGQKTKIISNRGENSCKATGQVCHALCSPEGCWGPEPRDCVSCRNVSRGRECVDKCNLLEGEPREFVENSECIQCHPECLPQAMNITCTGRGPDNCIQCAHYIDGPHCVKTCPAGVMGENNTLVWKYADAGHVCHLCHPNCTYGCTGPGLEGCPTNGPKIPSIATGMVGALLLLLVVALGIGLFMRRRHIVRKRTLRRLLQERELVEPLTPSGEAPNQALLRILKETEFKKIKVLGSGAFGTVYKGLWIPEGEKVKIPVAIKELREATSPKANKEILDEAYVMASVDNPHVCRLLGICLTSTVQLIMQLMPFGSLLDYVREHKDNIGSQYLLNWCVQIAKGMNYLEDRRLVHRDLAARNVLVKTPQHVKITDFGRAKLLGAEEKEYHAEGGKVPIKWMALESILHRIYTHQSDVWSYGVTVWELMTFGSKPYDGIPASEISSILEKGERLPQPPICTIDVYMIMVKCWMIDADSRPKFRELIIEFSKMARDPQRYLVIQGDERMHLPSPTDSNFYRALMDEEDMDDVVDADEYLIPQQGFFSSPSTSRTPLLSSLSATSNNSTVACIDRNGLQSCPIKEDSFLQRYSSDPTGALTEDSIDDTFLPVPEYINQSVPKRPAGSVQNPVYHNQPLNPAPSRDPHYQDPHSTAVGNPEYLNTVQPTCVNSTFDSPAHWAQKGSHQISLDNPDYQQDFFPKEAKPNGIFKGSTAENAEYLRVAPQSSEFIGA

BaF3 [7] = experiment: Cytotoxicity against mouse BaF3 cells expressing EGFR L858R/C797S mutant assessed as reduction in cell viability incubated for 96 hrs by CellTiter-Glo assay; format: functional, cell-based; settings: BaF3, 96 h
A-431 = experiment: Cytotoxicity against human A-431 cells expressing wild type EGFR assessed as reduction in cell viability incubated for 96 hrs by CellTiter-Glo assay; format: functional, cell-based; settings: A-431, 96 h
[8] = Intrinsic clearance in mouse liver microsomes at 1 uM in presence of NADP measured per mg protein by LC-MS/MS analysis; format: ADME, Microsome; settings: read-out: CLH
[9] = target: Tyrosine-protein kinase ABL1 (Homo sapiens) (UniProt P00519); experiment: Inhibition of His-tagged human recombinant ABL1 expressed in insect cells at 200 nM by Z'-lyte assay; settings: Insect cell
[10] = target: ALK tyrosine kinase receptor (Homo sapiens) (UniProt Q9UM73); experiment: Inhibition of human ALK at 200 nM by Z'-lyte assay
[11] = target: Tyrosine-protein kinase Blk (Homo sapiens) (UniProt P51451); experiment: Inhibition of His-tagged human recombinant BLK expressed in insect cells at 200 nM by Z'-lyte assay; settings: Insect cell
[12] = target: Tyrosine-protein kinase HCK (Homo sapiens) (UniProt P08631); experiment: Inhibition of GST-tagged human recombinant HCK expressed in insect cells at 200 nM by Z'-lyte assay; settings: Insect cell
[13] = target: Epidermal growth factor receptor (Homo sapiens, UniProt P00533, L858R); experiment: Inhibition of EGFR L858R mutant (unknown origin) using TK-substrate preincubated with enzyme for 30 mins followed by substrate and ATP addition for 15 mins by HTRF assay
Sequence of Epidermal growth factor receptor (Homo sapiens, UniProt P00533, L858R) (P00533 25-1210 L858R limits assumed): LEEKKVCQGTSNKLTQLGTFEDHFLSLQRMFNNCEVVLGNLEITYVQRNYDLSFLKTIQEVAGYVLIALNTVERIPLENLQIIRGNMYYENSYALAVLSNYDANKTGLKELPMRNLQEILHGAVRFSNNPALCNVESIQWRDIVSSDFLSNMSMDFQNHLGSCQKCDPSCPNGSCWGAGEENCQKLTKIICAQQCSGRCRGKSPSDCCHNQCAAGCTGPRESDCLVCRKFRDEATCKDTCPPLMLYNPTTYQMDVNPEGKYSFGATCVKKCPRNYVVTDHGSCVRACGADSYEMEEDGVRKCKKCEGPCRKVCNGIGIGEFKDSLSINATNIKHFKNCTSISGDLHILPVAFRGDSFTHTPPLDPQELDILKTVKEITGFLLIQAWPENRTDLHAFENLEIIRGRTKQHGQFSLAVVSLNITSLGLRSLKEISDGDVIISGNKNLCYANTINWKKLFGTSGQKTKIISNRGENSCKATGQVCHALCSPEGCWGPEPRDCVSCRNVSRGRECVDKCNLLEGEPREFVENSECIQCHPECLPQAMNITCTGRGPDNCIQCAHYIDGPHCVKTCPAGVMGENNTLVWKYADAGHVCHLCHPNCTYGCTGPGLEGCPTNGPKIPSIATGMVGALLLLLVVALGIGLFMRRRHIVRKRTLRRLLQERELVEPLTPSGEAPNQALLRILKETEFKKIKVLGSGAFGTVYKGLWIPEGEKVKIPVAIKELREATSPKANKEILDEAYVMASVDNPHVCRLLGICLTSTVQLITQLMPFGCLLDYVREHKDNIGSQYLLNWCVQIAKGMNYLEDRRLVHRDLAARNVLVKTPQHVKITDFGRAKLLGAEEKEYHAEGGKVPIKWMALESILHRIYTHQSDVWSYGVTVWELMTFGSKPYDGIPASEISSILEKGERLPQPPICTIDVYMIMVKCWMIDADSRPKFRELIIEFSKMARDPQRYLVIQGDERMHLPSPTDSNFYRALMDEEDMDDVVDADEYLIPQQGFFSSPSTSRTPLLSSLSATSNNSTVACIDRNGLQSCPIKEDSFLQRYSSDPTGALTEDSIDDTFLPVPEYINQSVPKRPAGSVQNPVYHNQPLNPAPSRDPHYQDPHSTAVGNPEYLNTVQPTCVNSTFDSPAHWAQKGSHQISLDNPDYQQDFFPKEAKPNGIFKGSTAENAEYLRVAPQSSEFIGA

BaF3 [14] = experiment: Cytotoxicity against mouse BaF3 cells expressing EGFR L858R mutant assessed as reduction in cell viability incubated for 96 hrs by CellTiter-Glo assay; format: functional, cell-based; settings: BaF3, 96 h
Method in brief: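 Cell viability measured by CellTiter-Glo (CTG) luminescence. A431 cells are EGFR wild-type dependent. Ba/F3 cells are made dependent on EGFR-L858R or EGFR-L858R/C797S. Readout is an EC50 for loss of viability.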

[15] = target: Platelet-derived growth factor receptor alpha (Homo sapiens) (UniProt P16234); experiment: Inhibition of GST-tagged human recombinant PDGFR-alpha (550 to 1089 residues) expressed in baculovirus expression system at 200 nM by Z'-lyte assay
[16] = target: Tyrosine-protein kinase Fyn (Homo sapiens) (UniProt P06241); experiment: Inhibition of His-tagged human recombinant FYN expressed in insect cells at 200 nM by Z'-lyte assay; settings: Insect cell
[17] = target: Tyrosine-protein kinase Fes/Fps (Homo sapiens) (UniProt P07332); experiment: Inhibition of His-tagged human recombinant FES expressed in baculovirus expression system at 200 nM by Z'-lyte assay
[18] = target: Fibroblast growth factor receptor 2 (Homo sapiens) (UniProt P21802); experiment: Inhibition of His-tagged human recombinant FGFR2 (403 to 822 residues) expressed in baculovirus expression system at 200 nM by Z'-lyte assay
[19] = target: Platelet-derived growth factor receptor beta (Homo sapiens) (UniProt P09619); experiment: Inhibition of His-tagged human recombinant PDGFR-beta (558 to 1106 residues) expressed in baculovirus expression system at 200 nM by Z'-lyte assay
[20] = target: Tyrosine-protein kinase TXK (Homo sapiens) (UniProt P42681); experiment: Inhibition of GST-tagged human recombinant TXK (260 to 527 residues) expressed in baculovirus expression system at 200 nM by Z'-lyte assay
[21] = target: Vascular endothelial growth factor receptor 2 (Homo sapiens) (UniProt P35968); experiment: Inhibition of His-tagged human recombinant VEGFR2 (789 to 1356 residues) expressed in insect cells at 200 nM by Z'-lyte assay; settings: Insect cell
Insect cell = experiment: Inhibition of GST-tagged human recombinant VEGFR3 (800 to 1297 residues) Q890H/V1128L/H1146R mutant expressed in insect cells at 200 nM by Z'-lyte assay
[22] = target: Tyrosine-protein kinase BTK (Homo sapiens) (UniProt Q06187); experiment: Inhibition of His-tagged human recombinant BTK expressed in insect cells at 200 nM by Z'-lyte assay; settings: Insect cell
[23] = tested on: Epidermal growth factor receptor (Homo sapiens), P00533 [L858R,T790M]; experiment: Inhibition of EGFR L858R/T790M mutant (unknown origin) using TK-substrate preincubated with enzyme for 30 mins followed by substrate and ATP addition for 20 mins by HTRF assay; settings: time 50.0 min
BaF3 [24] = experiment: Cytotoxicity against mouse BaF3 cells expressing EGFR L858R/T790M/C797S mutant assessed as reduction in cell viability incubated for 96 hrs by CellTiter-Glo assay; format: functional, cell-based; settings: BaF3, 96 h

| Structure (SMILES) | IC50 [4] | IC50 [5] | IC50 [6] | EC50 (BaF3 [7]) | EC50 (A-431) | EC50 (BaF3 [14]) | further results |
| --- | --- | --- | --- | --- | --- | --- | --- |
| COc1cc(N2CCC(N3CCN(C)CC3)CC2)ccc1Nc1ncc(Cl)c(Nc2ccccc2P(C)(C)=O)n1 [BRIGATINIB] |  |  |  | 295 nM | 936 nM |  |  |
| COc1cc(N2CCN(C)CC2)ccc1Nc1ncc(C(=O)Oc2ccc(F)cc2)c(-c2cn(C)c3ccccc23)n1 |  |  |  | 227 nM | 1410 nM |  |  |
| COc1cc(N2CCN(C)CC2)ccc1Nc1ncc(C(=O)OC(C)C)c(-c2cn(C)c3ccccc23)n1 |  |  |  | 615 nM | 7960 nM | 605 nM |  |
| C=CC(=O)Nc1cc(Nc2nccc(-c3cn(C)c4ccccc34)n2)c(OC)cc1N(C)CCN(C)C [OSIMERTINIB] |  |  |  | 2960 nM | […] | 6 nM | microsomal CLint at 1 µM [8]: 81 µL/min/mg |
| COc1cc(N2CCC(N(C)C)CC2)ccc1Nc1ncc(C(=O)Oc2ccccc2)c(-c2c[nH]c3ccccc23)n1 | 0.008 nM | 0.02 nM | 0.64 nM | 7.1 nM | 1840 nM |  | inhibition [15]: > 40%; inhibition [16]: > 40%; inhibition [17]: > 40%; inhibition [18]: > 40%; microsomal CLint at 1 µM [8]: 55 µL/min/mg; inhibition [19]: > 40%; inhibition [20]: > 40%; inhibition [21]: > 40%; inhibition (Insect cell): > 40%; inhibition [22]: Active; inhibition [23]: Active; EC50 (BaF3 [24]): 470 nM |
| C=CC(=O)Nc1cc(Nc2ncc(C(=O)OC(C)C)c(-c3cn(C)c4ccccc34)n2)c(OC)cc1N(C)CCN(C)C [MOBOCERTINIB] | 0.025 nM | 25 nM | 364 nM | 2710 nM | 1680 nM | 1.1 nM | IC50 [13]: 0.01 nM; microsomal CLint at 1 µM [8]: 149 µL/min/mg |

More lines, main results first:

| IC50 [4] | IC50 [5] | IC50 [6] | Structure (SMILES) | EC50 (BaF3 [7]) | EC50 (A-431) | EC50 (BaF3 [14]) | further results |
| --- | --- | --- | --- | --- | --- | --- | --- |
| 0.16 nM | 0.32 nM | 15 nM | COc1cc(N2CCC(N(C)C)CC2)ccc1Nc1ncc(C(=O)OC(C)C)c(-c2c[nH]c3ccccc23)n1 | 111 nM | 3890 nM |  | inhibition [1]: > 40%; inhibition [2]: > 40%; inhibition [3]: > 40%; microsomal CLint at 1 µM [8]: 49 µL/min/mg; inhibition [9]: > 40%; inhibition [10]: > 40%; inhibition [11]: > 40%; inhibition [12]: > 40% |
| 23 nM | 73 nM |  | COC(=O)c1cnc(Nc2ccc(N3CCN(C)CC3)cc2OC)nc1-c1cn(C)c2ccccc12 | 3750 nM |  | 3340 nM | IC50 [13]: 3.4 nM |
| 0.4 nM | 0.42 nM | 19 nM | COc1cc(N2CCC(N(C)C)CC2)ccc1Nc1ncc(C(=O)OC(C)C)c(-c2cn(C)c3ccccc23)n1 | 202 nM | 3670 nM |  |  |
| 0.86 nM | 3 nM | 78 nM | COc1cc(N2CCC(N(C)C)CC2)ccc1Nc1ncc(C(=O)OC(C)C)c(-c2cn(C(C)=O)c3ccccc23)n1 | 220 nM | 3920 nM |  |  |
| 5.2 nM | 17 nM |  | CCOC(=O)c1cnc(Nc2ccc(N3CCN(C)CC3)cc2OC)nc1-c1cn(C)c2ccccc12 | 1880 nM |  | 1900 nM | IC50 [13]: 0.68 nM |
| 34 nM | 125 nM |  | COc1cc(N2CCN(C)CC2)ccc1Nc1nccc(-c2cn(C)c3ccccc23)n1 | 2060 nM |  | 3630 nM | IC50 [13]: 5.4 nM |
| 0.053 nM | 0.064 nM | 8.8 nM | COc1cc(N2CCN(C)CC2)ccc1Nc1ncc(C(=O)Oc2ccccc2)c(-c2cn(C)c3ccccc23)n1 | 94 nM | 2610 nM |  |  |
| 0.35 nM | 0.56 nM | 12 nM | COc1cc(N2CCC(N)CC2)ccc1Nc1ncc(C(=O)OC(C)C)c(-c2cn(C)c3ccccc23)n1 | 354 nM | 4020 nM |  |  |
